In ChEMBL document CHEMBL4706687, “Synthesis and Pharmacological Evaluation of Novel Non-nucleotide Purine Derivatives as P2X7 Antagonists for the Treatment of Neuroinflammation” (J Med Chem, 2021):
Calls of active or inactive are those of the source. The calls are words filed in the database; no cut-off is given here.

Legend:
P2X purinoceptor 7 = target: T1, P2X purinoceptor 7 (Homo sapiens, UniProt Q99572); assay: Antagonist activity at human P2X7 receptor expressed in HEK293 cells assessed as reduction in benzoyl-ATP-induced YO-PRO-1 dye uptake pre-incubated for 20 mins before YO-PRO-1 addition and measured after 25 mins by fluorescence plate reader analysis relative to control; type: cell-based
T1 sequence (Q99572 whole entry): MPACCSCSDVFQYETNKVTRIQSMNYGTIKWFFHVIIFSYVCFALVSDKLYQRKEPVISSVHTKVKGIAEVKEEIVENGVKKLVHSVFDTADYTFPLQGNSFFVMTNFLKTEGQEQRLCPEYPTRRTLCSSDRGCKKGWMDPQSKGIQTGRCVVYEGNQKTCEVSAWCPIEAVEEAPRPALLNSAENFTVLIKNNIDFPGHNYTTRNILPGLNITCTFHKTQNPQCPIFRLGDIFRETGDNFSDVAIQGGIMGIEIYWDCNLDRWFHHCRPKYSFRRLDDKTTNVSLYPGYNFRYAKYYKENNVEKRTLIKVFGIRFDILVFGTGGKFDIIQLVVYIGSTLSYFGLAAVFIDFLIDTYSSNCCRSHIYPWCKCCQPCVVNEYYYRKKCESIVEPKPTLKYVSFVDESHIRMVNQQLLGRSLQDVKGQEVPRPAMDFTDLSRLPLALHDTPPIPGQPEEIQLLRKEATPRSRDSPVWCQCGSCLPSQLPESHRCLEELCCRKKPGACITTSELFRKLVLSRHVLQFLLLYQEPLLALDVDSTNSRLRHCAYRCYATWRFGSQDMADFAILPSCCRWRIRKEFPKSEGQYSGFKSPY
Method in brief: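 Stably transfected hP2X7-HEK293 cells, 48 h after seeding, in Mg²⁺-free Krebs-HEPES (0.2 mM CaCl₂, pH 7.4). Compound preincubation 20 min, then YO-PRO-1 2 μM, then BzATP 30 μM. Fluorescence at 485/520 nm read for 25 min. Each well normalized to Fmax (0.5% Triton X-100) and Fmin (2 M MnCl₂): F = (Fx − F0)/(Fmax − Fmin). Triplicates from three cultures. IC50 is the concentration halving BzATP-induced uptake.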

[1] = target: T2, P2X purinoceptor 2 (Rattus norvegicus) (UniProt P49653); assay: Antagonist activity at rat P2X2 receptor expressed in Xenopus laevis oocytes assessed as reduction in ATP-induced channel currents at 100 uM by TEVC electrophysiology assay relative to control; type: cell-based; conditions: Oocyte
T2 sequence (whole entry): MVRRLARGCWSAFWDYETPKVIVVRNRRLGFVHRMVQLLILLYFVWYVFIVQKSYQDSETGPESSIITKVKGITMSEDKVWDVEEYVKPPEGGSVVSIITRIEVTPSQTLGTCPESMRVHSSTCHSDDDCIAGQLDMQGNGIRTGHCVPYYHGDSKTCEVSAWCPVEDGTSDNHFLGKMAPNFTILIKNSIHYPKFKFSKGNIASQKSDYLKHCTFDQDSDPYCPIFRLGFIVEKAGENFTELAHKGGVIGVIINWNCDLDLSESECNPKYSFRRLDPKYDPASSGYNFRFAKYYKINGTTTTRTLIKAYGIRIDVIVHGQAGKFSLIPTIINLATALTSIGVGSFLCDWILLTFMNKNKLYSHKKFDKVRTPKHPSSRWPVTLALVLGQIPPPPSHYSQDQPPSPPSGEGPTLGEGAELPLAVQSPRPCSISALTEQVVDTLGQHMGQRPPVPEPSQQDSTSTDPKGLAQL
Method in brief: (§1)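 Two-electrode voltage clamp at −70 mV in low divalent-cation solution, oocytes incubated 1–2 days at 16–18 °C after 50 nL cRNA injection: rP2X1 and rP2X4 at 0.5 mg/mL, rP2X2 0.1 mg/mL, rP2X7 25 μg/mL. ATP 10 μM for rP2X1 and rP2X2, 30 μM for rP2X4 and rP2X7. Compound applied 3 min without perfusion. Currents normalized to control; three oocytes from two frogs.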

[2] = target: T3, P2X purinoceptor 7 (Rattus norvegicus) (UniProt Q64663); assay: Antagonist activity at rat P2X7 receptor expressed in Xenopus laevis oocytes assessed as reduction in ATP-induced channel currents at 100 uM by TEVC electrophysiology assay relative to control; type: cell-based; conditions: Oocyte, filed as antagonist; method in brief: as §1
T3 sequence (whole entry): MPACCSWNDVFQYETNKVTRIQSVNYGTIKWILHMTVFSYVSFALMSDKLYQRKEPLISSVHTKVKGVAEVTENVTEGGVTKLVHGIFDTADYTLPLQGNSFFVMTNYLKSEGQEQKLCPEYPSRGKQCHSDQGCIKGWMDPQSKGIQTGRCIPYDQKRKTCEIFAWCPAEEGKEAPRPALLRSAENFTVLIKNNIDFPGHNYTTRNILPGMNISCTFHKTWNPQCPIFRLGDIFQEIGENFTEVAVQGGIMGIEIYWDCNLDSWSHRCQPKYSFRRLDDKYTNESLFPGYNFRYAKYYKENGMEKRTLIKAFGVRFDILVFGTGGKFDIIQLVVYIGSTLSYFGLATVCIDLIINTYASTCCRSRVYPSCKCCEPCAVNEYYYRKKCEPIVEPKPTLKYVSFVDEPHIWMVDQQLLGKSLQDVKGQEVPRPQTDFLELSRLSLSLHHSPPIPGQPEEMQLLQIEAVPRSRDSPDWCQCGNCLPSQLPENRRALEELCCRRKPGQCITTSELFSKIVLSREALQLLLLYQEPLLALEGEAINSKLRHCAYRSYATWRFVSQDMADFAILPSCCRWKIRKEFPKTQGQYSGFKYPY

Peritoneal macrophage = assay: Inhibition of Il-1beta production in LPS-stimulated C57BL/6 mouse peritoneal macrophages pre-incubated for 15 mins followed by ATP addition for 30 mins by ELISA method; type: functional, tissue-based; conditions: time 45.0 min
Method in brief: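 Thioglycolate-elicited peritoneal macrophages from 6–8-week male C57BL/6 mice, 3 × 10⁵ cells/well. Primed 4 h with LPS 1 μg/mL (E. coli 026:B6), then serum-free DMEM with compound for 15 min, then ATP for 30 min. Supernatant IL-1β measured by ELISA, expressed as percent of ATP-only control. Triplicates from three mice.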

[3] = target: T4, P2X purinoceptor 1 (Rattus norvegicus) (UniProt P47824); assay: Antagonist activity at rat P2X1 receptor expressed in Xenopus laevis oocytes assessed as reduction in ATP-induced channel currents at 100 uM by TEVC electrophysiology assay relative to control; type: cell-based; conditions: Oocyte; method in brief: as §1
T4 sequence (whole entry): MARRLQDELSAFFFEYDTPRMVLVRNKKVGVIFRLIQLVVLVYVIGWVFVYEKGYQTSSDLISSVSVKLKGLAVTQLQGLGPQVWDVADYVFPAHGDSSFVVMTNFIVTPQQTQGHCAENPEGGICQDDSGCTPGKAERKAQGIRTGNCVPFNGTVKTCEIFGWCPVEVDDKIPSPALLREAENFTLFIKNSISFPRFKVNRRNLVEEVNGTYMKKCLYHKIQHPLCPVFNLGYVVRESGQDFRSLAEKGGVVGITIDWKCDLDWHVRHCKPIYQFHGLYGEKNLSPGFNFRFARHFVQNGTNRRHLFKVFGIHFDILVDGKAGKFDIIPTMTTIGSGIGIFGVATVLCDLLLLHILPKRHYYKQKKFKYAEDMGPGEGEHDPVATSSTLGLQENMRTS

O=C(Cn1cnc2c(Cl)ncnc21)c1ccc(Cl)cc1Cl
IC50 (P2X purinoceptor 7): 9 µM | inhibition [1]: inactive | inhibition [2]: Active | inhibition (Peritoneal macrophage): Dose-dependent effect | inhibition [3]: inactive
